In brackets after ≈: the same amount, converted by molar mass.
What was measured:
Assay type in all cases: functional
Pseudomonas aeruginosa = test: Antibacterial activity against Pseudomonas aeruginosa ATCC 27853 after 3 to 4 days by serial plate dilution method; conditions: for MIC: Pseudomonas aeruginosa, ATCC 27853
[1] = tested on: Mycobacterium tuberculosis; test: Antituberculosis activity against Mycobacterium tuberculosis H37Rv ATCC 27294 after 7 days using resazurin dye by broth microdilution assay; conditions: H37Rv ATCC 27294, 168 h
Summary of the method: (§1)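 M. tuberculosis H37Rv grown in Middlebrook 7H9 with 10% OADC and 0.5% glycerol, adjusted to McFarland 1.0. Compounds were dissolved in DMF as stocks and tested at final levels of 1.56, 3.12, 6.25, 12.5, 25 and 50 in 96-well REMA. Controls were DMF-only, growth, rifampicin and isoniazid. After 7 days at 37 °C, 0.01% resazurin was added for 24 h and the colour change read.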

[2] = tested on: Mycobacterium tuberculosis; test: Antituberculosis activity against Mycobacterium tuberculosis at MIC concentration after 7 days using resazurin dye by broth microdilution assay; summary of the method: as §1
Escherichia coli = test: Antibacterial activity against Escherichia coli ATCC 25922 after 3 to 4 days by serial plate dilution method; conditions: for MIC: Escherichia coli, ATCC 25922
Staphylococcus aureus = test: Antibacterial activity against Staphylococcus aureus ATCC 25923 after 3 to 4 days by serial plate dilution method; conditions: for MIC: Staphylococcus aureus, ATCC 25923
Klebsiella pneumoniae = test: Antibacterial activity against recultured Klebsiella pneumoniae after 3 to 4 days by serial plate dilution method; conditions: for MIC: Klebsiella pneumoniae
[3] = tested on: Mycobacterium tuberculosis; test: Antituberculosis activity against Mycobacterium tuberculosis; summary of the method: as §1

Cn1cccc1/C=N/Nc1cc(C(F)(F)F)nc2c(C(F)(F)F)cccc12
diameter of the inhibition zone (DIZ) (Pseudomonas aeruginosa): 24 mm
MIC (Pseudomonas aeruginosa): 6.25 µg/mL (≈ 16.2 µM)
MIC [1]: 12.5 µM (≈ 4.83 µg/mL)
inhibition (INH) [2]: <90%
diameter of the inhibition zone (DIZ) (Escherichia coli): 20 mm
MIC (Escherichia coli): 6.25 µg/mL (≈ 16.2 µM)
diameter of the inhibition zone (DIZ) (Staphylococcus aureus): 22 mm
MIC (Staphylococcus aureus): 6.25 µg/mL (≈ 16.2 µM)
diameter of the inhibition zone (DIZ) (Klebsiella pneumoniae): 21 mm
MIC (Klebsiella pneumoniae): 6.25 µg/mL (≈ 16.2 µM)

FC(F)(F)c1cc(N/N=C/c2ccc3nonc3c2)c2cccc(C(F)(F)F)c2n1
diameter of the inhibition zone (DIZ) (Pseudomonas aeruginosa): 24 mm
MIC (Pseudomonas aeruginosa): 6.25 µg/mL (≈ 14.7 µM)
MIC [1]: 12.5 µM (≈ 5.32 µg/mL)
inhibition (INH) [2]: <90%
diameter of the inhibition zone (DIZ) (Escherichia coli): 22 mm
MIC (Escherichia coli): 6.25 µg/mL (≈ 14.7 µM)
diameter of the inhibition zone (DIZ) (Staphylococcus aureus): 18 mm
MIC (Staphylococcus aureus): 6.25 µg/mL (≈ 14.7 µM)
diameter of the inhibition zone (DIZ) (Klebsiella pneumoniae): 20 mm
MIC (Klebsiella pneumoniae): 6.25 µg/mL (≈ 14.7 µM)

Cn1nnc2cc(/C=N/Nc3cc(C(F)(F)F)nc4c(C(F)(F)F)cccc34)ccc21
diameter of the inhibition zone (DIZ) (Pseudomonas aeruginosa): 24 mm
MIC (Pseudomonas aeruginosa): 6.25 µg/mL (≈ 14.3 µM)
MIC [1]: 12.5 µM (≈ 5.48 µg/mL)
inhibition (INH) [2]: <90%
diameter of the inhibition zone (DIZ) (Escherichia coli): 20 mm
MIC (Escherichia coli): 6.25 µg/mL (≈ 14.3 µM)
diameter of the inhibition zone (DIZ) (Staphylococcus aureus): 22 mm
MIC (Staphylococcus aureus): 6.25 µg/mL (≈ 14.3 µM)
diameter of the inhibition zone (DIZ) (Klebsiella pneumoniae): 21 mm
MIC (Klebsiella pneumoniae): 6.25 µg/mL (≈ 14.3 µM)

Cc1cccc2c(/C=N/Nc3cc(C(F)(F)F)nc4c(C(F)(F)F)cccc34)c[nH]c12
diameter of the inhibition zone (DIZ) (Pseudomonas aeruginosa): 24 mm
MIC (Pseudomonas aeruginosa): 6.25 µg/mL (≈ 14.3 µM)
MIC [1]: 6.25 µM (≈ 2.73 µg/mL)
inhibition (INH) [2]: 95%
diameter of the inhibition zone (DIZ) (Escherichia coli): 27 mm
MIC (Escherichia coli): 6.25 µg/mL (≈ 14.3 µM)
diameter of the inhibition zone (DIZ) (Staphylococcus aureus): 24 mm
MIC (Staphylococcus aureus): 6.25 µg/mL (≈ 14.3 µM)
diameter of the inhibition zone (DIZ) (Klebsiella pneumoniae): 19 mm
MIC (Klebsiella pneumoniae): 6.25 µg/mL (≈ 14.3 µM)

Cc1nc[nH]c1/C=N/Nc1cc(C(F)(F)F)nc2c(C(F)(F)F)cccc12
diameter of the inhibition zone (DIZ) (Pseudomonas aeruginosa): 25 mm
MIC (Pseudomonas aeruginosa): 6.25 µg/mL (≈ 16.1 µM)
MIC [1]: 3.12 µM (≈ 1.21 µg/mL)
inhibition (INH) [2]: 99%
diameter of the inhibition zone (DIZ) (Escherichia coli): 26 mm
MIC (Escherichia coli): 6.25 µg/mL (≈ 16.1 µM)
diameter of the inhibition zone (DIZ) (Staphylococcus aureus): 24 mm
MIC (Staphylococcus aureus): 6.25 µg/mL (≈ 16.1 µM)
diameter of the inhibition zone (DIZ) (Klebsiella pneumoniae): 22 mm
MIC (Klebsiella pneumoniae): 6.25 µg/mL (≈ 16.1 µM)

O=C(NNc1cc(C(F)(F)F)nc2c(C(F)(F)F)cccc12)Nc1ccc(F)cc1
diameter of the inhibition zone (DIZ) (Pseudomonas aeruginosa): 14 mm
MIC (Pseudomonas aeruginosa): 12.5 µg/mL (≈ 28.9 µM)
MIC [1]: 12.5 µM (≈ 5.4 µg/mL)
inhibition (INH) [2]: <90%
diameter of the inhibition zone (DIZ) (Escherichia coli): 10 mm
MIC (Escherichia coli): 12.5 µg/mL (≈ 28.9 µM)
diameter of the inhibition zone (DIZ) (Staphylococcus aureus): 10 mm
MIC (Staphylococcus aureus): 12.5 µg/mL (≈ 28.9 µM)
diameter of the inhibition zone (DIZ) (Klebsiella pneumoniae): <10 mm
MIC (Klebsiella pneumoniae): 50 µg/mL (≈ 116 µM)

COc1ccccc1NC(=O)NNc1cc(C(F)(F)F)nc2c(C(F)(F)F)cccc12
diameter of the inhibition zone (DIZ) (Pseudomonas aeruginosa): 22 mm
MIC (Pseudomonas aeruginosa): 6.25 µg/mL (≈ 14.1 µM)
MIC [1]: 12.5 µM (≈ 5.55 µg/mL)
inhibition (INH) [2]: <90%
diameter of the inhibition zone (DIZ) (Escherichia coli): 24 mm
MIC (Escherichia coli): 6.25 µg/mL (≈ 14.1 µM)
diameter of the inhibition zone (DIZ) (Staphylococcus aureus): 21 mm
MIC (Staphylococcus aureus): 6.25 µg/mL (≈ 14.1 µM)
diameter of the inhibition zone (DIZ) (Klebsiella pneumoniae): 18 mm
MIC (Klebsiella pneumoniae): 6.25 µg/mL (≈ 14.1 µM)

Cc1cc(C)cc(NC(=O)NNc2cc(C(F)(F)F)nc3c(C(F)(F)F)cccc23)c1
diameter of the inhibition zone (DIZ) (Pseudomonas aeruginosa): 24 mm
MIC (Pseudomonas aeruginosa): 6.25 µg/mL (≈ 14.1 µM)
MIC [1]: 6.25 µM (≈ 2.76 µg/mL)
inhibition (INH) [2]: 95%
diameter of the inhibition zone (DIZ) (Escherichia coli): 20 mm
MIC (Escherichia coli): 6.25 µg/mL (≈ 14.1 µM)
diameter of the inhibition zone (DIZ) (Staphylococcus aureus): 23 mm
MIC (Staphylococcus aureus): 6.25 µg/mL (≈ 14.1 µM)
diameter of the inhibition zone (DIZ) (Klebsiella pneumoniae): 22 mm
MIC (Klebsiella pneumoniae): 6.25 µg/mL (≈ 14.1 µM)

OC(c1cc(C(F)(F)F)nc2c(C(F)(F)F)cccc12)C1CCCCN1 (stereo unspecified) [MEFLOQUINE]
MIC [3]: 25 µg/mL (≈ 66.1 µM)

From ChEMBL document CHEMBL1208682, “New quinoline derivatives: synthesis and investigation of antibacterial and antituberculosis properties” (2010)
